Active and inactive are the calls of the source. The rule behind the calls is not given here.
How the values were obtained:
[1] = target: T1, RAC-alpha serine/threonine-protein kinase (Homo sapiens, UniProt P31749); assay: Inhibition of AKT
[2] = Cytotoxicity against human MDA468 cells expressing AKT; assay type: functional, cell-based, MDA-MB-468; details: Homo sapiens, MDA-MB-468
[3] = target: T1, RAC-alpha serine/threonine-protein kinase; assay: Inhibition of AKT at < 10 uM
[4] = target: RAC-alpha serine/threonine-protein kinase (Homo sapiens, UniProt P31749, C310A); assay: Inhibition of AKT C310A mutant
[5] = target: RAC-alpha serine/threonine-protein kinase (Homo sapiens, UniProt P31749, C296A); assay: Inhibition of AKT C296A mutant
[6] = tested on: RAC-alpha serine/threonine-protein kinase (Homo sapiens), P31749 [C296A,C310A]; assay: Inhibition of AKT C296A/C310A mutant up to 40 uM
Chain of RAC-alpha serine/threonine-protein kinase (Homo sapiens), P31749 [C296A,C310A] (P31749 whole entry C296A/C310A): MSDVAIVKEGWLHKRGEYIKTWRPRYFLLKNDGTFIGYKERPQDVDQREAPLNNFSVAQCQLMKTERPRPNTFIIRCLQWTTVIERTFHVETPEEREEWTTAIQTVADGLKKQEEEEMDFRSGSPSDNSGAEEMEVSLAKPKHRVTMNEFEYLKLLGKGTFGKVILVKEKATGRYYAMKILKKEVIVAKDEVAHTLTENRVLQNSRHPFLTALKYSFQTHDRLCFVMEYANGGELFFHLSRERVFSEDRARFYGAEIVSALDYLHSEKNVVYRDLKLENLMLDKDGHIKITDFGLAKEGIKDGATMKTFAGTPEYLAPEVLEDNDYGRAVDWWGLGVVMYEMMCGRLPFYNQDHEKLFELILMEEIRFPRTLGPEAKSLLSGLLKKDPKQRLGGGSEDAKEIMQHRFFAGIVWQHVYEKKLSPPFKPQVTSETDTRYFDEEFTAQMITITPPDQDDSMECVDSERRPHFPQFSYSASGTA

[7] = target: Tyrosine-protein kinase ABL1 (Homo sapiens) (UniProt P00519); assay: Inhibition of ABL1 at 1 uM
Summary of the method: (§1)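 Single-concentration (1 µM) selectivity screen run as an outsourced commercial panel of 45 kinases.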

[8] = target: T1, RAC-alpha serine/threonine-protein kinase; assay: Inhibition of AKT1 at 1 uM; summary of the method: as §1
[9] = target: RAC-beta serine/threonine-protein kinase (Homo sapiens) (UniProt P31751); assay: Inhibition of AKT2 at 1 uM; summary of the method: as §1
[10] = target: Tyrosine-protein kinase BTK (Homo sapiens) (UniProt Q06187); assay: Inhibition of BTK at 1 uM; summary of the method: as §1
[11] = target: Cyclin-dependent kinase 1/cyclin B1 (Homo sapiens) (UniProt P06493+P14635); assay: Inhibition of CDK1/cyclin B at 1 uM; assay type: protein-complex assay; summary of the method: as §1
[12] = target: Cyclin-dependent kinase 2 (Homo sapiens) (UniProt P24941); assay: Inhibition of CDK2/cyclin A at 1 uM; summary of the method: as §1
[13] = target: Serine/threonine-protein kinase Chk1 (Homo sapiens) (UniProt O14757); assay: Inhibition of CHEK1 at 1 uM; summary of the method: as §1
[14] = target: Macrophage colony-stimulating factor 1 receptor (Homo sapiens) (UniProt P07333); assay: Inhibition of CSF1R at 1 uM; summary of the method: as §1
[15] = target: Tyrosine-protein kinase CSK (Homo sapiens) (UniProt P41240); assay: Inhibition of CSK at 1 uM; summary of the method: as §1
[16] = target: Epidermal growth factor receptor (Homo sapiens) (UniProt P00533); assay: Inhibition of EGFR at 1 uM; summary of the method: as §1
[17] = target: Receptor tyrosine-protein kinase erbB-4 (Homo sapiens) (UniProt Q15303); assay: Inhibition of ERBB4 at 1 uM; summary of the method: as §1
[18] = target: Fibroblast growth factor receptor 1 (Homo sapiens) (UniProt P11362); assay: Inhibition of FGFR1 at 1 uM; summary of the method: as §1
[19] = target: Vascular endothelial growth factor receptor 1 (Homo sapiens) (UniProt P17948); assay: Inhibition of FLT1 at 1 uM; summary of the method: as §1
[20] = target: Receptor-type tyrosine-protein kinase FLT3 (Homo sapiens) (UniProt P36888); assay: Inhibition of FLT3 at 1 uM; summary of the method: as §1
[21] = target: Tyrosine-protein kinase Fyn (Homo sapiens) (UniProt P06241); assay: Inhibition of FYN at 1 uM; summary of the method: as §1
[22] = target: Insulin-like growth factor 1 receptor (Homo sapiens) (UniProt P08069); assay: Inhibition of IGF1R at 1 uM; summary of the method: as §1
Chain of Insulin-like growth factor 1 receptor (Homo sapiens) (P08069 31-736 limits assumed): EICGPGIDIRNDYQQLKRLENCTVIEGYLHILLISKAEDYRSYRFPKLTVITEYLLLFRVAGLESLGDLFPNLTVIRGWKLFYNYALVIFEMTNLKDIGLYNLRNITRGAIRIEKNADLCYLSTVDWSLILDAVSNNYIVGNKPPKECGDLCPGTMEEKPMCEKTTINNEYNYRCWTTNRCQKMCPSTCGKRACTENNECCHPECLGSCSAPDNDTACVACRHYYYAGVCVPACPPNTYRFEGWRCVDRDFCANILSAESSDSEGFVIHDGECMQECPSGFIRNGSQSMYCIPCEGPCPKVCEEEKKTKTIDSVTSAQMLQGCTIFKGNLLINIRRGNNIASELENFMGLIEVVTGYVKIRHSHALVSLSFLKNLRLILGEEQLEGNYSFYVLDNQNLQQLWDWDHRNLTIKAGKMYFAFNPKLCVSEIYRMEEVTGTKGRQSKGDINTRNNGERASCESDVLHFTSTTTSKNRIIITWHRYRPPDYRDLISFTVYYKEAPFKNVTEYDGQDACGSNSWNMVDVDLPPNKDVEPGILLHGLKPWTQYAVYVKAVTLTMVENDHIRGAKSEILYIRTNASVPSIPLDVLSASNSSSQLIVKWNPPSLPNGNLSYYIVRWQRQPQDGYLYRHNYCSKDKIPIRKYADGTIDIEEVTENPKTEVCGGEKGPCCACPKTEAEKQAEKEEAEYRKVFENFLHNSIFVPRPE
Chain of Insulin-like growth factor 1 receptor (Homo sapiens) (P08069 741-1367 limits assumed): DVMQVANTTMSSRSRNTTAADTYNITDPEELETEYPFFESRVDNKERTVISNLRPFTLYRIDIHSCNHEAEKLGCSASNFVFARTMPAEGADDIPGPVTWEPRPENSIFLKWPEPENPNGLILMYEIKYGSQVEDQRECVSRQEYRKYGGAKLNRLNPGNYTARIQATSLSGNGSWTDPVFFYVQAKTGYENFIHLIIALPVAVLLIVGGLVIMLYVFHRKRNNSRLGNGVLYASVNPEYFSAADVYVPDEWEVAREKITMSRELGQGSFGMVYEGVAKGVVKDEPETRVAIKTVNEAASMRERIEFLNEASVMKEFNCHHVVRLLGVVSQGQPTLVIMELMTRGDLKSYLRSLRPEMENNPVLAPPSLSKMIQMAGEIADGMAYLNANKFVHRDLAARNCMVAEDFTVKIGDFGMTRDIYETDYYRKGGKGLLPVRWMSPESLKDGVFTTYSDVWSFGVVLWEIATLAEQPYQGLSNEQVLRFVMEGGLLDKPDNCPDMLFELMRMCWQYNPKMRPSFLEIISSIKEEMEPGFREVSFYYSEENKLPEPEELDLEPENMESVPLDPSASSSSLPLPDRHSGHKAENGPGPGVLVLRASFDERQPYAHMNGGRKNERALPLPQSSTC

[23] = target: Inhibitor of nuclear factor kappa-B kinase subunit beta (Homo sapiens) (UniProt O14920); assay: Inhibition of IKBKB at 1 uM; summary of the method: as §1
[24] = target: Insulin receptor (Homo sapiens) (UniProt P06213); assay: Inhibition of INSR at 1 uM; summary of the method: as §1
[25] = target: Vascular endothelial growth factor receptor 2 (Homo sapiens) (UniProt P35968); assay: Inhibition of KDR at 1 uM; summary of the method: as §1
[26] = target: Tyrosine-protein kinase Lck (Homo sapiens) (UniProt P06239); assay: Inhibition of LCK at 1 uM; summary of the method: as §1
[27] = target: Dual specificity mitogen-activated protein kinase kinase 1 (Homo sapiens) (UniProt Q02750); assay: Inhibition of MAP2K1 at 1 uM; summary of the method: as §1
Chain of Dual specificity mitogen-activated protein kinase kinase 1 (Homo sapiens) (Q02750 whole entry): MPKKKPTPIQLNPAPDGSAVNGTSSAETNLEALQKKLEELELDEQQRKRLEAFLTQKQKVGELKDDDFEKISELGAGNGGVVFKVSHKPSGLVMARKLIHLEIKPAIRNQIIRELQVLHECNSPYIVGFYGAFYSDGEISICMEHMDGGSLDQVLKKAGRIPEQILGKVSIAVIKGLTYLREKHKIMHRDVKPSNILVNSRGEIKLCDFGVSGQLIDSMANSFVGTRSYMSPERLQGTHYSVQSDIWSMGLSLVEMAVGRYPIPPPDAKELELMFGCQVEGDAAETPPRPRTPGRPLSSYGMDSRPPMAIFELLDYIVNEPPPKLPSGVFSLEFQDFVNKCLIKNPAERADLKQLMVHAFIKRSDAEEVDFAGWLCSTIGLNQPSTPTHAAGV

[28] = target: Mitogen-activated protein kinase kinase kinase kinase 5 (Homo sapiens) (UniProt Q9Y4K4); assay: Inhibition of MAP4K5 at 1 uM; summary of the method: as §1
[29] = target: Mitogen-activated protein kinase 1 (Homo sapiens) (UniProt P28482); assay: Inhibition of MAPK1 at 1 uM; summary of the method: as §1
[30] = target: Mitogen-activated protein kinase 14 (Homo sapiens) (UniProt Q16539); assay: Inhibition of MAPK14 at 1 uM; summary of the method: as §1
[31] = target: Mitogen-activated protein kinase 3 (Homo sapiens) (UniProt P27361); assay: Inhibition of MAPK3 at 1 uM; summary of the method: as §1
[32] = target: Hepatocyte growth factor receptor (Homo sapiens) (UniProt P08581); assay: Inhibition of MET at 1 uM; summary of the method: as §1
[33] = target: Serine/threonine-protein kinase Nek2 (Homo sapiens) (UniProt P51955); assay: Inhibition of NEK2 at 1 uM; summary of the method: as §1
[34] = target: High affinity nerve growth factor receptor (Homo sapiens) (UniProt P04629); assay: Inhibition of NTRK1 at 1 uM; summary of the method: as §1
[35] = target: Platelet-derived growth factor receptor alpha (Homo sapiens) (UniProt P16234); assay: Inhibition of PDGFRA at 1 uM; summary of the method: as §1
[36] = target: Platelet-derived growth factor receptor beta (Homo sapiens) (UniProt P09619); assay: Inhibition of PDGFRB at 1 uM; summary of the method: as §1
Chain of Platelet-derived growth factor receptor beta (Homo sapiens) (P09619 whole entry): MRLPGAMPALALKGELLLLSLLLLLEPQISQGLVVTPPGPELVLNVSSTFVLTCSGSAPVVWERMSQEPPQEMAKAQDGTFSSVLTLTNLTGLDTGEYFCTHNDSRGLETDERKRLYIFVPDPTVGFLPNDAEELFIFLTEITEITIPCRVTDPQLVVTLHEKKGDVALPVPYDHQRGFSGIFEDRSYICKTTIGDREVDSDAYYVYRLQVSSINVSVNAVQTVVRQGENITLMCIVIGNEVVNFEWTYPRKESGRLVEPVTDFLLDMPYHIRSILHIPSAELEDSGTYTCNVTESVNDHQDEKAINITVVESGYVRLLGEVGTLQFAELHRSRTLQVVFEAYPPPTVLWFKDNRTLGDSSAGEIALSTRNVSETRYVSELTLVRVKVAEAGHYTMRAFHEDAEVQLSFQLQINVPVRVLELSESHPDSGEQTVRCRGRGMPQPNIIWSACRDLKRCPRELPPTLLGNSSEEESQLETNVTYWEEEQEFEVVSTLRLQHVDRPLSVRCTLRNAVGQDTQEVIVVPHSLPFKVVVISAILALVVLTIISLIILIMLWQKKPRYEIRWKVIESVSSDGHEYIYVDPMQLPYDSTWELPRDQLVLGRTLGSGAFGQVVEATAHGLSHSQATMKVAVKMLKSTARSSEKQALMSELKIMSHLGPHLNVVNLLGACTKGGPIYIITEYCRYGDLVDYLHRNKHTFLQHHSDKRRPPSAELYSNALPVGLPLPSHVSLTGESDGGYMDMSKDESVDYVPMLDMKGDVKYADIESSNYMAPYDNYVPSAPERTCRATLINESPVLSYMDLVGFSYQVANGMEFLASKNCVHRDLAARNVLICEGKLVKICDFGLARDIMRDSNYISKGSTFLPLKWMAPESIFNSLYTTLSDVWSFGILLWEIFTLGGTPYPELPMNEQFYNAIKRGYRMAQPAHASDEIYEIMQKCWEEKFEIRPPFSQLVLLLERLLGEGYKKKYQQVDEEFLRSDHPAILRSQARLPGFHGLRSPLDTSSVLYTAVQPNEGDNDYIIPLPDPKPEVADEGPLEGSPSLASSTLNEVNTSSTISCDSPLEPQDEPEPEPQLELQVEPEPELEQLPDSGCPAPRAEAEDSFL

[37] = target: Serine/threonine-protein kinase PLK1 (Homo sapiens) (UniProt P53350); assay: Inhibition of PLK1 at 1 uM; summary of the method: as §1
Chain of Serine/threonine-protein kinase PLK1 (Homo sapiens) (P53350 whole entry): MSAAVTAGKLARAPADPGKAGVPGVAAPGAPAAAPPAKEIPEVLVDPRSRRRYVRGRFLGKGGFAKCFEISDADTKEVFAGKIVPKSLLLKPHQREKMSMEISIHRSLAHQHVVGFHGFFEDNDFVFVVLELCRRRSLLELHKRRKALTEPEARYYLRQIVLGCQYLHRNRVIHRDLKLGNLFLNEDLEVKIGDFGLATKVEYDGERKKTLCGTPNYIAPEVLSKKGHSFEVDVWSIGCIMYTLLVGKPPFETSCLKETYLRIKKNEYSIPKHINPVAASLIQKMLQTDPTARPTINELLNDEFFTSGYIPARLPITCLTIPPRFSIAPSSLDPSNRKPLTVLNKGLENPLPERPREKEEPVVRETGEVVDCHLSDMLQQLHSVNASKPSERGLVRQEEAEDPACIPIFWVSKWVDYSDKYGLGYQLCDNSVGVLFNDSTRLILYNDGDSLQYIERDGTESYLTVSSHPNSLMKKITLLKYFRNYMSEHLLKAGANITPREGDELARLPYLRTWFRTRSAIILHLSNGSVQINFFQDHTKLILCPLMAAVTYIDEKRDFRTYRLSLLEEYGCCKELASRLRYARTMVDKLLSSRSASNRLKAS

[38] = target: cAMP-dependent protein kinase catalytic subunit alpha (Homo sapiens) (UniProt P17612); assay: Inhibition of PRKACA at 1 uM; summary of the method: as §1
[39] = target: Protein kinase C alpha type (Homo sapiens) (UniProt P17252); assay: Inhibition of PRKCA at 1 uM; summary of the method: as §1
[40] = target: Protein kinase C theta type (Homo sapiens) (UniProt Q04759); assay: Inhibition of PRKCQ at 1 uM; summary of the method: as §1
[41] = target: Focal adhesion kinase 1 (Homo sapiens) (UniProt Q05397); assay: Inhibition of PTK2 at 1 uM; summary of the method: as §1
[42] = target: Rho-associated protein kinase 1 (Homo sapiens) (UniProt Q13464); assay: Inhibition of ROCK1 at 1 uM; summary of the method: as §1
[43] = target: Ribosomal protein S6 kinase beta-1 (Homo sapiens) (UniProt P23443); assay: Inhibition of RPS6KB1 at 1 uM; summary of the method: as §1
[44] = target: Serine/threonine-protein kinase Sgk1 (Homo sapiens) (UniProt O00141); assay: Inhibition of SGK at 1 uM; summary of the method: as §1
[45] = target: Proto-oncogene tyrosine-protein kinase Src (Homo sapiens) (UniProt P12931); assay: Inhibition of SRC at 1 uM; summary of the method: as §1
[46] = target: Aurora kinase A (Homo sapiens) (UniProt O14965); assay: Inhibition of STK6 at 1 uM; summary of the method: as §1
Chain of Aurora kinase A (Homo sapiens) (O14965 whole entry): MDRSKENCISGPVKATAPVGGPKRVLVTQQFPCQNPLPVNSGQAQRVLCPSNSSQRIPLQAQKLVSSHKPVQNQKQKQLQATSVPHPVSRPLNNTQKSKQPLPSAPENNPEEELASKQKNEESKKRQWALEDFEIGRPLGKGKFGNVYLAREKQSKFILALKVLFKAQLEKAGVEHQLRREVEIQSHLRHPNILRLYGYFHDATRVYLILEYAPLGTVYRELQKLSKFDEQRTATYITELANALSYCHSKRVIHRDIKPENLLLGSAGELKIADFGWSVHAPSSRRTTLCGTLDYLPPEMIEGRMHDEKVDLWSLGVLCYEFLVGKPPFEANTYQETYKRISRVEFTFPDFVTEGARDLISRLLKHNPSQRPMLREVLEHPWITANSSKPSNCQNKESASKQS

[47] = target: Tyrosine-protein kinase SYK (Homo sapiens) (UniProt P43405); assay: Inhibition of SYK at 1 uM; summary of the method: as §1
[48] = target: Tyrosine-protein kinase Yes (Homo sapiens) (UniProt P07947); assay: Inhibition of YES1 at 1 uM; summary of the method: as §1
[49] = target: Ephrin type-A receptor 1 (Homo sapiens) (UniProt P21709); assay: Inhibition of EPHA1 at 1 uM; summary of the method: as §1
[50] = target: Tyrosine-protein kinase Lyn (Homo sapiens) (UniProt P07948); assay: Inhibition of LYN A at 1 uM; summary of the method: as §1

T1 sequence (P31749 whole entry): as the sequence (P31749 whole entry C296A/C310A) above, with A296C, A310C counted along it

In the case of `O=C1C[C@H]2OC3(CCCC3)C3=C(C(=O)c4ccccc4C3=O)[C@H]2O1` (racemic), the IC50 [1] is reported as 295 nM and the IC50 [2] is reported as 1600 nM.

With `CCC[C@H]1O[C@H](CC(=O)OCC)CC2=C1C(=O)c1ccccc1C2=O` (racemic) the Activity [3] was “inactive”.

For `CCC[C@@H]1O[C@@H]2CC(=O)O[C@@H]2C2=C1C(=O)c1ccccc1C2=O` (racemic), the IC50 [1] was 383 nM and the IC50 [2] was 1300 nM.

For `Nc1ccc([C@@H]2O[C@@H]3CC(=O)O[C@@H]3C3=C2C(=O)c2ccccc2C3=O)cc1` (racemic), the IC50 [1] was 850 nM and the IC50 [2] was 550 nM.

`CCC[C@H]1O[C@H](CC(=O)O)CC2=C1C(=O)c1c(O)cccc1C2=O` [DEOXYFRENOLICIN] gave an IC50 [1] of 424 nM and an IC50 [2] of 330 nM.

`C[C@H]1O[C@@H]2CC(=O)O[C@@H]2C2=C1C(=O)c1ccccc1C2=O` gave an IC50 [1] of 150 nM and an IC50 [2] of 480 nM.

For `CCOC(=O)C[C@@H]1CC2=C(C(=O)c3ccccc3C2=O)[C@@H](C)O1`, the Activity [3] was “inactive”.

In the case of `O=C1C[C@H]2O[C@H](COCc3ccccc3)C3=C(C(=O)c4ccccc4C3=O)[C@H]2O1` (racemic), the IC50 [1] is reported as 72 nM and the IC50 [2] is reported as 1000 nM.

`CCC[C@H]1O[C@@H]2CC(=O)O[C@@H]2C2=C1C(=O)c1c(O)cccc1C2=O` [FRENOLICIN B] gave an IC50 [1] of 198 nM and an IC50 [2] of 60 nM.

For `CCOC(=O)C[C@@H]1CC2=C(C(=O)c3ccccc3C2=O)[C@@H](COCc2ccccc2)O1` (racemic), the Activity [3] was “inactive”.

For `C[C@H]1O[C@@H]2CC(=O)O[C@@H]2C2=C1C(=O)c1c(ccc([C@H]3C[C@@H](N(C)C)[C@H](O)[C@@H](C)O3)c1O)C2=O` [LACTOQUINOMYCIN], the IC50 [1] was 149 nM, the IC50 [2] was 50 nM and the IC50 [4] was 38500 nM. The IC50 [5] was 30400 nM, the Activity [6] was “inactive” and the inhibition [7] was 0%. The inhibition [8] was 92%, the inhibition [9] was 99% and the inhibition [10] was 1%. It also gave an inhibition [11] of 2%, an inhibition [12] of 0% and an inhibition [13] of 10%. The inhibition [14] was 6%, the inhibition [15] was 0% and the inhibition [16] was 26%. The inhibition [17] was 5%, the inhibition [18] was 38% and the inhibition [19] was 29%. The inhibition [20] was 4%, the inhibition [21] was 17% and the inhibition [22] was 2%. It also gave an inhibition [23] of 41%, an inhibition [24] of 1% and an inhibition [25] of 21%. The inhibition [26] was 0%, the inhibition [27] was 0% and the inhibition [28] was 34%. For the same compound, the inhibition [29] was 6%, the inhibition [30] was 49% and the inhibition [31] was 7%. The inhibition [32] was 14%, the inhibition [33] was 0% and the inhibition [34] was 14%. It also gave an inhibition [35] of 15%, an inhibition [36] of 32% and an inhibition [37] of 0%. It also gave an inhibition [38] of 0%, an inhibition [39] of 16% and an inhibition [40] of 22%. It also gave an inhibition [41] of 12%, an inhibition [42] of 1% and an inhibition [43] of 16%. For the same compound, the inhibition [44] was 20%, the inhibition [45] was 0% and the inhibition [46] was 17%. The inhibition [47] was 2%, the inhibition [48] was 14% and the inhibition [49] was 8%. For the same compound, the inhibition [50] was 3%.

`CCC[C@H]1O[C@@H]2CC(=O)O[C@@H]2C2=C1C(=O)c1ccccc1C2=O` (racemic) showed an IC50 [1] of 163 nM and an IC50 [2] of 600 nM.

For `CCOC(=O)C[C@@H]1CC2=C(C(=O)c3ccccc3C2=O)[C@@H](c2cccs2)O1`, the Activity [3] was “inactive”.

For `CCOC(=O)C[C@@H]1CC2=C(CO1)C(=O)c1ccccc1C2=O`, the Activity [3] was “inactive”.

Work on `CC1(C)O[C@@H]2CC(=O)O[C@@H]2C2=C1C(=O)c1ccccc1C2=O` (racemic) yielded an IC50 [1] of 1440 nM and an IC50 [2] of 230 nM.
